Measurements pooled from the literature.
Each line is one published result; the experiments were not run side by side.
gag-pol reverse transcriptase: Gag-Pol polyprotein, reverse transcriptase (gag-pol, Human immunodeficiency virus 1, UniProt P03366)
PLG trypsin-like site: Plasminogen, trypsin-like site (PLG, Homo sapiens, UniProt P00747)
CA2: Carbonic anhydrase 2 (CA2, Homo sapiens, UniProt P00918)
OPRD1: Delta-type opioid receptor (OPRD1, Homo sapiens, UniProt P41143)

The Kd of `Cc1cc(/C=C/C#N)cc(C)c1Nc1ccnc(Nc2ccc(C#N)cc2)n1` is reported as 2.53 µM (gag-pol reverse transcriptase; binding, SPR).
`O=C(CCCOc1cccc(Br)c1)N[C@H]1C[C@@H]2C[C@@H]2C1=O` (relative stereo) gave an EC50 of 0.2 µM (Transcriptional activator protein LasR (lasR, Pseudomonas aeruginosa, UniProt P25084, A127W); reporter gene, agonist).
`CC(C)(C)[C@H](NC(=O)[C@H](CCCNC(=N)N)NC(=O)Cc1ccc(CNC(=N)N)cc1)C(=O)N[C@@H](CCONC(=N)N)C(=O)NCc1ccc(C(=N)N)cc1` gave a Ki of 3.1 µM (PLG trypsin-like site; enzyme activity, inhibitor; pH 8).
With `Cc1ccnc(S)c1` the Ki was 7000 µM (CA2; enzyme activity, inhibitor, absorbance; pH 8).
With `Cc1cc(O)cc(C)c1C[C@H](N)C(=O)N[C@H](C)C(=O)NCC(=O)N[C@@H](Cc1ccc(Cl)cc1)C(=O)N(C)CCC[C@@]1(c2ccc(F)cc2)OCc2cc(C#N)ccc21` the Ki was 4.7 µM (Alpha-2A adrenergic receptor (ADRA2A, Homo sapiens, UniProt P08913); ligand displacement, radioligand).
`CC(C)(C)[C@H](NC(=O)[C@H](CCCNC(=N)N)NC(=O)Cc1ccc(CNC(=N)N)cc1)C(=O)N[C@@H](CCCNC(=N)N)C(=O)NCc1ccc(C(=N)N)cc1` gave a Ki of 3.5 µM (PLG trypsin-like site; enzyme activity, inhibitor; pH 8).
`CC(=O)Nc1ccc(O)cc1` has a Ki of greater than 1000 µM (NAD(P)H dehydrogenase [quinone] 1 (NQO1, Homo sapiens, UniProt P15559); enzyme activity, inhibitor, absorbance).
For `COc1cc(C(=O)N2CC[C@@H](O)[C@@H](N)C2)cc2nc(-c3cc4ccccc4n3CC3CC3)n(C)c12`, the EC50 was 50.1 µM (5-hydroxytryptamine receptor 3A (HTR3A, Homo sapiens, UniProt P46098); calcium signal, agonist).
For `CCC(C)[C@@H](CNC)N1CCN(CCCC2CCCCC2)[C@H](C(C)C)C1` (some centres unmarked), the IC50 was greater than 10 µM (OPRD1; cell-free assay).
The Ki of `CC(C)(C)[C@H](NC(=O)[C@H](CCONC(=N)N)NC(=O)Cc1ccc(CN)cc1)C(=O)N[C@@H](CCCCN)C(=O)NCc1ccc(C(=N)N)cc1` is reported as 21 µM (PLG trypsin-like site; enzyme activity, inhibitor; pH 8).
For `CS(=O)(=O)c1cccc(OCCCC(=O)N[C@H]2C[C@@H]3C[C@@H]3C2=O)c1` (relative stereo), the EC50 was 0.35 µM (Transcriptional activator protein LasR (lasR, Pseudomonas aeruginosa, UniProt P25084, A127W/Y93F); reporter gene, agonist).
For `CCC(C)[C@@H](CNC)N1CCN(CCC2CC3CCC2C3)[C@H](C(C)C)C1` (some centres unmarked), the IC50 was greater than 10 µM (OPRD1; cell-free assay).
`On1c(=S)ccc2ccccc21` has a Ki of 730 µM (CA2; enzyme activity, inhibitor, absorbance; pH 8).
For `CNC[C@H](Cc1ccc(O)cc1)NC[C@H](Cc1ccc(O)cc1)NCC1CCC(C)CC1` (some centres unmarked), the IC50 was greater than 10 µM (OPRD1; cell-free assay).
`Cc1cn([C@@H]2CC[C@H](OC(C(=O)O)C(=O)O)C2)c(=O)[nH]c1=O` has an IC50 of 20 µM (gag-pol reverse transcriptase; enzyme activity, inhibitor, radiometric).
`CNC[C@@H](Cc1ccc(O)cc1)N1CCN(CC2CCCCCC2)[C@@H](C(C)C)C1` gave an IC50 of greater than 10 µM (OPRD1; cell-free assay).
For `On1ccccc1=S`, the Ki was 567 µM (CA2; enzyme activity, inhibitor, absorbance).
